Hits are enriched below; roughly 6.3% of the tested compounds scored in any of these assays.
PostGolgi ctrl = growth of the yeast control strain, post-Golgi counter-screen. efflux-deficient yeast background strain, growth absorbance A615, 16 h. inhibition, % at 10 µM. actives 5% (n = 98,000)
PostGolgi yeast = growth inhibition of a yeast mutant, post-Golgi transport screen; post-Golgi transport phenotypic cell assay; inhibition, % at 10 µM; actives 0.9% (n = 98,000); AID 739;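 note: yeast cells grown in 1536-well plates; yeast grown about 18 h at 30C before absorbance read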
E coli WT exp = growth inhibitors of E. coli BW25113 wild type | OD600 absorbance | growth inhibition, % at 100 µM | actives 0.15% (n = 98,000) | AID 710;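 active = growth inhibition above about 50% at one test dose, limit read from the data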;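 note: growth measured after 20 h incubation at 37 °C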
tolC growth inh = blocks growth of E. coli BW25113 tolC mutant; OD615; growth inhibition, % at 10 µM (by protocol); actives 2.2% (n = 65,000); AID 573;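 active = growth inhibition at or above a cutoff equal to the mean over every tested compound plus 3 SD, cut at about 60% in these data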;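 note: growth measured after 20 h incubation at 37 °C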
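Material: E. coli BW25113 ΔtolC::kan, tolC deletion mutant strain. Measure: percent growth inhibition. Schedule: 37 °C, 20 h exposure. Doses: single-point testing at 10 µM. Signal: A615 absorbance measurement. Buffer or medium: kanamycin-containing LB broth (50 µg/mL).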
Active calls of the source: *; / = not tested or not shown. Cut-off read from the data, not from the text of the source, unless noted: active = inhibition above about 30%; inactive = the rest.

SMILES	PostGolgi ctrl	PostGolgi yeast	E coli WT exp	tolC growth inh
O=[N+]([O-])c1cc(-n2cnnn2)ccc1N1CCC(Cc2ccccc2)CC1	74*	1	-18	/
COc1ccc(C(=O)CC(Nc2ccc([N+](=O)[O-])cc2)c2ccc(Cl)cc2)cc1 (stereo unspecified)	15	-9	-25	/
COc1ccccc1-c1nc(C#N)c(N2CCN(c3ccccc3)CC2)o1	26	3	-10	20
Cc1cc(C)c(C#N)c(SCC(=O)N2CCN(Cc3ccccc3)CC2)n1	31*	16	-2	9
Cc1cc2ncn(C3CC(=O)N(C)C3=O)c2cc1C (stereo unspecified)	8	5	-1	/
COc1ccc(-c2cn3c(C)c(C(=O)N4CCc5ccccc5C4)sc3n2)cc1	/	/	/	28
CC(C)(C)c1ccc(OCC(O)CSc2ncn[nH]2)cc1 (stereo unspecified)	3	-1	-8	/
O=C(CCCSc1nc(-c2ccco2)cc(C(F)(F)F)n1)Nc1ccc2c(c1)OCO2	10	-1	-6	79*
CS(=O)(=O)c1ccccc1-c1nc(-c2ccc(C(F)(F)F)cc2)no1	31*	-12	3	/
CC12C=CC3(CN(Cc4ccccc4)C(=O)C3C1C(=O)NC1CC1)O2 (stereo unspecified)	-6	-8	9	-9
COc1ccc2cc(CCNC(=O)c3ccc4c(c3)OCO4)c(=O)[nH]c2c1	30*	-4	-1	11
Cc1ccccc1NC(=O)CN(C)S(=O)(=O)c1cccc2cccnc12	17	-9	1	1
NS(=O)(=O)c1ccc(NC(=O)CSc2nnc(-c3cnccn3)n2-c2ccccc2)cc1	2	21	-3	-14
O=C(Nc1cccnc1)c1ccc(S(=O)(=O)N2CCCCCC2)cc1	19	-5	-2	/
Cc1cccc(-c2nnc(NC(=O)c3ccc(Cl)cc3)o2)c1	81*	94*	30	100*
O=C(CSc1nc(-c2ccco2)cc(C(F)(F)F)n1)Nc1ccc2c(c1)OCO2	/	/	/	11
O=C(COC(=O)c1ccccc1F)c1ccc(-n2nncc2-c2ccco2)cc1	6	0	-4	1
CCc1ccc(C2CC(c3ccco3)=NN2S(C)(=O)=O)cc1 (stereo unspecified)	11	-8	3	/
Cc1ccc(C)c(N2CCN(C(=O)COc3cc(=O)n(C)c4ccccc34)CC2)c1	38*	2	0	12
O=C1OC(c2ccc3c(c2)OCO3)N(C(=O)c2ccc(Cl)c(Cl)c2)c2ccccc21 (stereo unspecified)	30*	-3	-19	/
Cc1ccc(OCC(=O)N2CCC(N3CCCCCC3)CC2)cc1	35*	-2	3	-4
CCCCc1nn(-c2cc(Cl)ccc2OC)c2c1C(=O)CC(C)(C)C2	32*	-4	-4	/
Nc1nc(Nc2ccccc2)nc2ccccc12	3	-10	48	35
Cc1cc(C)n2nc(C(=O)NCc3ccccc3)cc2n1	3	43*	4	1
COc1ccc(C2(CNC(=O)CCC(=O)O)CCCC2)cc1OC	0	-6	1	/
SMILES	PostGolgi ctrl	PostGolgi yeast	E coli WT exp	tolC growth inh
CCCCCC/C(C)=C1/SC(=S)NC1=O	55*	-3	14	/
O=C(NCC1(c2ccccc2)CCCC1)c1cccc(Br)c1	29	4	-5	/
CSc1nc(Cl)cc(N(CCO)CCO)n1	-9	12	-2	/
COc1cc(OC)cc(-n2nnnc2SCC(=O)N2CCCc3ccccc32)c1	8	-7	-10	84*
Cc1[nH]c(-c2ccco2)nc1C(=O)O	2	2	-12	-9
COc1ccc2c(c1)-c1c(sn(-c3ccc(OC)c(OC)c3)c1=S)C(C)(C)N2	38*	-7	-35	/
CCc1nc(SCC(=O)N2CCCc3ccccc32)c2c(=O)n(C)c(=O)n(C)c2n1	/	/	/	-1
Cc1cccc(NC(=S)c2nc3ccccc3s2)c1	5	-5	-19	/
O=C(CCC(=O)OCC(=O)c1ccc(Br)cc1)Nc1ccc(Br)c2cccnc12	38*	5	-16	/
Cc1nonc1OC(C)CNc1ccc([N+](=O)[O-])cc1 (stereo unspecified)	35*	-1	7	/
Cc1nn(C)cc1C1C2=C(CC(C)(C)CC2=O)OC2=C1C(=O)CC(C)(C)C2	-15	-2	-11	-3
Cn1c(=O)cc(NCc2ccccc2)[nH]c1=O	-5	40*	14	-9
O=C(NC1CCCCCCC1)c1c(O)c2ccccc2[nH]c1=O	4	-6	-5	-15
C/C(=N\N=C(/N)SC1CC(=O)N(c2ccc(Cl)c(Cl)c2)C1=O)c1cccs1 (stereo unspecified)	57*	102*	-6	/
C=CCN1C(=O)C2(/C(=C(\O)c3ccc4c(c3)OCCO4)C(=O)C(=O)N2CCCOC)c2ccccc21 (stereo unspecified)	41*	-10	0	-27
Cc1cc(C)c2c3c(sc2n1)C(c1cccc(F)c1)C(C#N)=C(N)O3 (stereo unspecified)	74*	19	-2	/
Cc1noc(C)c1CSc1nc2ccccc2c(=O)n1-c1ccc(Cl)cc1	38*	-6	-15	/
Clc1c(CSc2nc3ccccc3o2)nc2sccn12	36*	-2	0	19
CCc1n[nH]c2c1/C(=N\O)CC(c1ccccc1)C2 (stereo unspecified)	1	1	9	12
Cc1cccc(NC(=O)c2cccc(Cn3cc(Br)c([N+](=O)[O-])n3)c2)c1C	23	2	-12	/
COC(CNC(=O)c1cccc2c1C(=O)N(Cc1cccnc1)C2)OC	-14	2	3	/
O=C(NNc1cccc(Cl)n1)Nc1ccccc1Cl	14	-7	-2	/
Cc1cc(S(=O)(=O)Nc2ccc3ccccc3c2)c(C)s1	78*	-11	-8	/
Cc1cccc(/C=C2/S/C(=N/N=C3\CC4CCC3(C)C4(C)C)NC2=O)c1 (stereo unspecified)	8	1	-7	/
Cc1ccc(-c2cc(C(=O)NCCN3CCOCC3)no2)cc1	30*	-5	4	-16
SMILES	PostGolgi ctrl	PostGolgi yeast	E coli WT exp	tolC growth inh
O=C(NCc1ccc(OC(F)(F)F)cc1)C1CC(c2c(Cl)cccc2Cl)=NO1 (stereo unspecified)	31*	-5	7	/
O=C(CCC(=O)OCC(=O)c1ccccc1)Nc1cccc2cccnc12	3	-7	2	/
Cc1cc(C)c2cc(CN(Cc3ccco3)C(=O)NCc3ccccc3)c(=O)[nH]c2c1	22	5	-2	7
O=C(NCCc1ccccc1)c1cnn2c(C(F)F)cc(C3CC3)nc12	39*	18	3	50
Cc1cc(NC(=O)CN2C(=O)NC(Cc3ccccc3)C2=O)no1 (stereo unspecified)	7	-3	2	/
O=C(CCC1CCCC1)c1c(O)c2ccccc2oc1=O	0	-1	14	97*
CCCCn1c(SCC(=O)Nc2cccc(OC)c2)nc2ccc(N3CCOCC3)cc2c1=O	11	7	-17	17
Cc1ccc(C(C2C(=O)CC(C)(C)CC2=O)C2C(=O)CC(C)(C)CC2=O)s1	-10	-6	5	/
CSc1nc(N2CCOCC2)c2c3c(sc2n1)CCCC3	36*	11	-2	96*

Screens: PubChem BioAssay, SRMLSC
